# Only some compounds are listed: those with a hit (about 1.2% of all), similar ones and a draw of the others.
# CaV13 ICDI inh: Disruptors of the CACNA1D IQ motif to Ca2+-dependent inactivation inhibitor domain association, primary screening, Förster resonance energy transfer in intact living … | HEK cells, CFP/YFP FRET ICDI-IQ, plate reader, 10 min; percent FRET-ratio fall versus neutral wells | inhibition, % at 12.3 µM | 0.098% of 340,000 active | AID 743397;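 active = mean replicate inhibition of at least 30% and at least 1% of replicates passing that level; inconclusive = only one of the two criteria is met; inactive = neither criterion is met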;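 also: 0% = median of the neutral control wells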
# Runt-CBFb FRET: blocks binding of human RUNX1 Runt domain to CBFb. Q01196+Q13951. Cerulean-Runt/Venus-CBFb FRET ratio 530/480, 1 h. inhibition, % at 20 µM. 0.46% of 220,000 active. AID 1496;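 active = inhibition over about 50% at 20 µM in the single-dose screen, limit read from the data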;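 also: 0% = DMSO wells and 100% = excess unlabeled CBFb competitor control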
# Target sequence (Q01196 whole entry, looked up, the tested form may be a part): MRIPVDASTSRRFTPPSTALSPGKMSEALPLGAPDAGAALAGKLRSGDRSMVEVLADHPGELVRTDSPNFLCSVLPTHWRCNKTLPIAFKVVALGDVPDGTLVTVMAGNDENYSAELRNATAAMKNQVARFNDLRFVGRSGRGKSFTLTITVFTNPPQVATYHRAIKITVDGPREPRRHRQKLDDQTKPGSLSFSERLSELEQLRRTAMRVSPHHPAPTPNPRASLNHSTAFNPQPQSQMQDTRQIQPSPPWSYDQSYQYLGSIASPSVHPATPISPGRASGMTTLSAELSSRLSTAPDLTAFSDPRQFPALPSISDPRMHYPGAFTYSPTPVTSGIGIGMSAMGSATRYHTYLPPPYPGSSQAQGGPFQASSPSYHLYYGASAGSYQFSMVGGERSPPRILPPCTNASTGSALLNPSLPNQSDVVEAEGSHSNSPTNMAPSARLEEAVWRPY
# Target sequence (Q13951 whole entry, looked up, the tested form may be a part): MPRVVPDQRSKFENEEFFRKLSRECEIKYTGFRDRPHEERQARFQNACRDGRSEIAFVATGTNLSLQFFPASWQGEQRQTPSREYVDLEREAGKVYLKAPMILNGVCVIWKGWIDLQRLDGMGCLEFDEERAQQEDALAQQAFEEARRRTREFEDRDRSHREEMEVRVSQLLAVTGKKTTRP
#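 Assay system: Cerulean-tagged RUNX1 Runt domain (FRET donor) fusion protein / Amount: 100 nM each of Venus-CBFb and Cerulean-Runt domain / Medium: Tris buffer pH 7.5 with salts and BSA / Also added: Venus-CBFb 100 nM / Schedule: 1 h complex formation plus 1 h compound treatment, room temperature / Signal: FRET fluorescence / Read-out: loss of energy transfer signal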
# Runt-SMMHC FRET: blocks binding of human RUNX1 Runt domain to CBFb-SMMHC. Cerulean-Runt/Venus-CBFb-SMMHC FRET ratio 530/480, 1 h. inhibition, % at 20 µM. 0.74% of 220,000 active. AID 1434;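 active = mean inhibition across duplicate retests at 20 µM reaching about 50%, limit read from the data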;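 also: 0% = DMSO wells and 100% = wells with excess untagged CBFb-SMMHC; inhibitors lower the FRET ratio by blocking Runt binding to CBFb-SMMHC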
# RanGTP-Impb inh: disruptors of Ran-importin-beta complex formation – biochemical, FRET, CFP-Ran, YFP-importin-beta, homogeneous, primary screen; cell-free CFP-Ran/YFP-importin-beta FRET ratio; inhibition, % (concentration not given with the values); 1.1% of 300,000 active;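 active = more than half of the replicate wells show a fall in the fluorescence ratio signal beyond about 16%, limit read from the data, passing the limit was not always enough; inconclusive = exactly half of the replicate wells pass the set limit; inactive = fewer than half of replicates pass the limit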;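 also: 0% = DMSO wells and 100% = Ran loaded with GDP instead of GTP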
# Starred values were filed as active, the others as inactive; ? = inconclusive; nt = not tested or not shown; + = active, no number.
SMILES,CaV13 ICDI inh,Runt-CBFb FRET,Runt-SMMHC FRET,RanGTP-Impb inh
Brc1ccc(C[n+]2ccccc2)cc1,-10,nt,nt,3
O=[N+]([O-])c1cccc(N=Cc2sc3ccccc3c2O)c1,3,47,87*,-1
N#Cc1cc2c(=O)n3ccccc3nc2n(-c2ccc(Cl)cc2)c1=O,-4,47,90*,nt
C/C=C(\C)C(=O)NCCN1C2=NC[C@@H](Cc3ccccc3)N2C[C@@H]1Cc1ccc(OC)cc1,-10,nt,nt,1
Cc1c(C(=O)N2CCCCC2)c(S(=O)(=O)N2CCN(c3ccc(Cl)cc3)CC2)c(C)n1C,-5,nt,nt,4
CCOC(=O)N1CCN(c2cc(=O)n(-c3ccc(OC)cc3)c(=O)[nH]2)CC1,-7,-1,-1,nt
O=C(COC(=O)c1cccs1)NCC1CCCCC1,4,-1,-3,-1
CCCCn1c(=NC(C)=O)c(C#N)cc2c(=O)n3cccc(C)c3nc21,-4,nt,nt,85*
COCCCOc1cc(NCc2ccccc2)c2ncn(C(C)C)c2c1,122*,nt,nt,nt
O=C1/C(=C/N(C(=O)c2ccco2)c2ccc(Br)cc2)Sc2ccccc21,nt,20,67,25*
O=C(Cc1c[nH]c2ccccc12)NCc1ccco1,-3,1,1,-2
CN(Cc1ccccc1)C(=O)c1[nH]cnc1C(=O)NC1CCN(C(=O)OC(C)(C)C)CC1,-10,nt,nt,nt
CC(NC(=O)COc1ccc(S(=O)(=O)N2CCOCC2)cc1)c1ccccc1 (centres undefined),-3,nt,nt,nt
O=C(COC(=O)CSc1ccc(F)cc1)NNC(=O)c1ccc([N+](=O)[O-])cc1,-2,nt,nt,1
COc1cc2ccccc2nn1,-38,10,82*,65*
O=C(Nc1ccc(Cl)cc1)c1cc2nc(-c3ccco3)cc(C(F)(F)F)n2n1,nt,-5,-23,4
Cc1c(C(=O)Nc2c(C)n(C)n(-c3ccccc3)c2=O)oc2ccc(Cl)cc12,-6,nt,nt,-1
Nc1cccc2nc3ccccc3cc12,nt,20,58*,176*
CC(=O)Nc1ccc(C2=NN(c3ccccc3)C(c3ccccc3)C2)cc1 (centres undefined),-19,nt,nt,-1
CC(=O)n1cc(C(C[N+](=O)[O-])SCCN)c2ccccc21 (centres undefined),nt,-1,-3,1
CCOC(=O)N1CCN(c2nc(-c3ccccc3)c3ccccc3n2)CC1,nt,nt,nt,18*
O=c1oc2c(O)cccc2cc1-c1nc2ccccc2[nH]1,34*,nt,nt,133*
CCC(=O)NC(Nc1sc2c(c1C(=O)OC)CCN(C)C2)(C(F)(F)F)C(F)(F)F,nt,34,61*,66*
Oc1oc(-c2ccccc2)nc1/C=N/c1nccs1,-3,-2,-7,-1
Clc1ccc(-c2ccnc(-n3cccc3)n2)s1,-7,13,68*,2
SMILES,CaV13 ICDI inh,Runt-CBFb FRET,Runt-SMMHC FRET,RanGTP-Impb inh
N#C/C(=C\c1c(Oc2ccc(Cl)cc2)nc2ccccn2c1=O)C(=O)NC1CCS(=O)(=O)C1 (centres undefined),0,nt,nt,51*
Cc1c(Cc2ccccc2)sc(/N=C/c2ccc3ccccc3c2)c1C(N)=O,nt,1,-5,nt
COCCCNC(=O)c1cc2c(=O)n3cccc(C)c3nc2n(C(C)C)c1=N,-2,18,57*,188*
O=C1NCCCc2c1oc1cc(Br)c(O)c(Br)c21,-5,11,16,-5
CCCn1c(=N)c(S(=O)(=O)c2ccccc2)cc2c(=O)n3ccccc3nc21,129*,22,84*,198*
c1ccc2[nH]c(CCCc3nc4ccccc4[nH]3)nc2c1,-2,nt,nt,0
O=C(N/N=C(\Cc1ncc[nH]1)c1ccccc1)c1cccnc1,3,2,5,nt
N#Cc1cccc(-c2csc(C(O)(c3ccccc3)C(F)(F)F)n2)c1 (centres undefined),-13,nt,nt,nt
CCOC(=O)C1=CCN(S(=O)(=O)c2cccc(Cl)c2)C1c1ccc(Cl)c(Cl)c1 (centres undefined),-3,nt,nt,nt
CCOC(=O)/C(C#N)=C1\C(=O)N(Cc2ccccc2)c2ccccc21,-29,5,11,1
O=C(NCc1ccco1)c1cc2ccc(O)cc2oc1=O,nt,18,58*,158*
COCCCNC(=O)c1c(N)n(-c2ccc3c(c2)OCO3)c2nc3ccccc3nc12,-4,1,9,5
CCN(CC(=O)Nc1c(F)cccc1F)C(=O)CSc1nc(C)cc(C)n1,-5,nt,nt,3
COc1ccc(-n2c(N)c(C(=O)NCC3CCCO3)c3nc4ccccc4nc32)c(OC)c1 (centres undefined),nt,44,106*,52*
CCOC(=O)C1CCN(C(=O)c2cc3c(=O)n4ccccc4nc3n2C)CC1,7,22,51*,?
CCOc1ccc(NC(=O)Cn2sc3nc(C)cc(C)c3c2=O)cc1,nt,-14,53,-2
Cc1ccccc1CCNC(=O)C1CCC(=O)N(C2CCCCCC2)C1 (centres undefined),-3,nt,nt,4
CCOC(=O)NC(Nc1sc2c(c1C(=O)OC)CCN(C)C2)(C(F)(F)F)C(F)(F)F,nt,38,47,57*
N#CC(C(=O)NCCc1ccccc1)c1nc2ccccc2nc1N1CCCCC1 (centres undefined),nt,9,-22,37*
COc1ccc(NC(=S)NC2CC3CCCC(C2)N3C2CC2)cc1 (centres undefined),0,0,2,3
CC(=O)N1c2ccc(S(=O)(=O)NCCC(=O)N3CCC(C)CC3)cc2CC1C (centres undefined),-16,nt,nt,2
O=C(O)c1cc(S(=O)(=O)O)cc(Nc2c3ccccc3nc3ccccc23)c1O,-3,nt,nt,102*
Nc1nc(N)c(N=Nc2ccc(SCC(=O)O)cc2)c(=O)[nH]1,-4,12,2,44*
Oc1csc(Cc2nc(-c3ccccc3F)cs2)n1,-5,5,-12,21*
N#Cc1c(-c2cccnc2)c2c([nH]c1=O)-c1ccccc1OC2,3,10,82*,113*
